Results on 14 molecules are retold here after ChEMBL document CHEMBL4622915, “Design and synthesis of C-12 dithiocarbamate andrographolide analogues as an anticancer agent” (Bioorg Med Chem Lett, 2020).

pIC50: −log10 of the molar value.

What all share (type): functional, cell-based
Assay [1] can be described thus: Anticancer activity against human KKU-M213 cells assessed as reduction in cell viability measured after 72 hrs by SRB assay. The settings on record: KKU-M213, 72 h. An outline of the steps:
(§1)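 Adherent cells seeded at 10^4 cells/well and exposed 72 h to compound at 0.1–50 μM, dissolved in DMSO (less than 0.05%). Ellipticine served as positive control. Afterwards cells washed, fixed with TCA, stained with 0.4% SRB in 1% acetic acid. Bound dye extracted and OD read at 515 nm; IC50 derived.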

The subject of the next assay is P388. Description: Anticancer activity against mouse P388 cells assessed as reduction in cell viability measured after 48 hrs by SRB assay. The conditions noted are these: P388, 48 h. An outline of the steps: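 Suspension cells seeded at 10^4 cells/well and exposed 48 h to compound at 0.1–50 μM, dissolved in DMSO (less than 0.05%). Ellipticine served as positive control. Then washed, TCA-fixed, stained with 0.4% SRB in 1% acetic acid. Protein-bound dye extracted and absorbance read at 515 nm; IC50 taken.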
(In general: Sulforhodamine B stains cellular protein and so reports cell mass.)

A further assay relates to MCF7. Description: Anticancer activity against human MCF7 cells assessed as reduction in cell viability measured after 72 hrs by SRB assay. The conditions noted are these: MCF7, 72 h. The gist of the method:
as §1

The subject of another assay is HT-29. Description: Anticancer activity against human HT-29 cells assessed as reduction in cell viability measured after 72 hrs by SRB assay. The conditions noted are these: HT-29, 72 h. The gist of the method: as §1
The subject of another assay is HuCC-A1. Description: Anticancer activity against human HuCCa1 cells assessed as reduction in cell viability measured after 72 hrs by SRB assay. The settings on record: HuCC-A1, 72 h. The gist of the method: as §1
Another assay has as its system A549. Description: Anticancer activity against human A549 cells assessed as reduction in cell viability measured after 72 hrs by SRB assay. The conditions noted are these: A549, 72 h. An outline of the steps: as §1
Assay [2] is described as follows: Anticancer activity against human KKU055 cells assessed as reduction in cell viability measured after 72 hrs by SRB assay. The gist of the method: as §1
The next assay deals with KB. The assay can be described thus: Anticancer activity against human KB cells assessed as reduction in cell viability measured after 72 hrs by SRB assay. The gist of the method:
as §1

Assay [3] can be described thus: Anticancer activity against rat ASK cells assessed as reduction in cell viability measured after 72 hrs by SRB assay. An outline of the steps: as §1

Turning to `C=C1CC[C@@H]2[C@](C)(COC(C)=O)[C@H](OC(C)=O)CC[C@@]2(C)[C@@H]1C[C@H](SC(=S)N1CCN(c2ccc(C)cc2)CC1)C1=CCOC1=O`, the negative-log IC50 (pIC50) in assay [1] was 5.19; with P388, 5.26; in the assay with MCF7 it was 5.22; with HT-29, 5.08; with HuCC-A1, 4.76; with A549, 4.56. In addition, the pIC50 is 4.83 in assay [2], 4.71 with KB and 4.55 in [3].
As to `C=C1CC[C@@H]2[C@](C)(COC(C)=O)[C@H](OC(C)=O)CC[C@@]2(C)[C@@H]1C[C@H](SC(=S)N1CCN(C(c2ccc(F)cc2)c2ccc(F)cc2)CC1)C1=CCOC1=O`, the pIC50 in assay [1] is 4.54; in the assay with P388, 4.85; in the assay with MCF7, 4.62; with HT-29 it was under 4.30; with HuCC-A1, under 4.30; in the assay with A549, under 4.30. Further, the negative logarithm of the IC50 (pIC50) was 4.55 in assay [2], 4.37 with KB and under 4.30 in assay [3].
For the molecule `Cc1c2ccncc2c(C)c2c1[nH]c1ccccc12` [ELLIPTECINE], the pIC50 in [1] is 5.74; with P388, 5.75; with MCF7, 5.75; in the assay with HT-29 it was 5.67; with HuCC-A1, 5.61; in the assay on A549, 5.65. The pIC50 was 5.61 in assay [2], 5.72 in the assay on KB and 5.66 in assay [3].
Turning to `C=C1CC[C@@H]2[C@](C)(COC(C)=O)[C@H](OC(C)=O)CC[C@@]2(C)[C@@H]1C[C@H](SC(=S)N(CC)Cc1ccncc1)C1=CCOC1=O`, the pIC50 in assay [1] was 5.25; in the assay on P388, 5.23; in the assay on MCF7, 5.61; in the assay on HT-29, 5.37; in the assay with HuCC-A1, 5.15; in the assay with A549, 5.03. The pIC50 is 5.39 in assay [2], 4.77 in the assay on KB and 4.74 in [3].
Take `C=C1CC[C@@H]2[C@](C)(COC(C)=O)[C@H](OC(C)=O)CC[C@@]2(C)[C@@H]1C[C@H](SC(=S)N(C)Cc1ccccc1)C1=CCOC1=O`: the negative-log IC50 (pIC50) in assay [1] was 5.32; in the assay on P388, 5.66; in the assay with MCF7, 6.23; with HT-29, 5.21; in the assay on HuCC-A1 it was 5.06; in the assay with A549, 5.16. For the same molecule, the pIC50 in [2] is 5.87; with KB, 4.60; in assay [3] it was 5.16.
Regarding `C=C1CC[C@@H]2[C@](C)(COC(C)=O)[C@H](OC(C)=O)CC[C@@]2(C)[C@@H]1C/C=C1/C(=O)OC[C@H]1OC(C)=O`, the pIC50 was 4.83 in assay [1]; 5.18 in the assay with P388; 5.10 in the assay on MCF7; 4.66 in the assay with HT-29; 4.70 in the assay on HuCC-A1; under 4.30 in the assay on A549. Further, the results for the pIC50 (in assay [2]; in the assay on KB; in assay [3]) were 5.30, 4.55 and 4.65, respectively.
Turning to `C=C1CC[C@@H]2[C@](C)(COC(C)=O)[C@H](OC(C)=O)CC[C@@]2(C)[C@@H]1C[C@H](SC(=S)N1CCN(c2ccccc2)CC1)C1=CCOC1=O`, the negative logarithm of the IC50 (pIC50) in [1] was 5.19; with P388, 5.37; in the assay on MCF7, 5.19; with HT-29, 5.09; with HuCC-A1, 5.02; in the assay with A549, 4.54. In addition, the negative-log IC50 (pIC50) is 5.03 in [2], 4.63 in the assay on KB and 4.81 in [3].
On to `C=C1CC[C@@H]2[C@](C)(COC(C)=O)[C@H](OC(C)=O)CC[C@@]2(C)[C@@H]1C[C@H](SC(=S)N(Cc1ccccc1)Cc1ccccc1)C1=CCOC1=O`, for which the negative-log IC50 (pIC50) in assay [1] was 5.25; with P388 it was 5.31; in the assay on MCF7, 5.32; with HT-29 it was 5.18; in the assay with HuCC-A1 it was 5.12; in the assay on A549, 4.64. Also, the pIC50 is 5.22 in [2], 5.06 with KB and 5.14 in assay [3].
For the molecule `C=C1CC[C@@H]2[C@](C)(COC(C)=O)[C@H](OC(C)=O)CC[C@@]2(C)[C@@H]1C[C@H](SC(=S)N1CCN(C(c2ccccc2)c2ccc(Cl)cc2)CC1)C1=CCOC1=O` (stereo partly specified), the pIC50 is under 4.30 in assay [1]; 4.65 with P388; 4.66 in the assay on MCF7; under 4.30 in the assay on HT-29; under 4.30 with HuCC-A1; under 4.30 in the assay with A549. Further, the pIC50 in assay [2] was 4.56; with KB, under 4.30; in assay [3], under 4.30.
`C=C1CC[C@@H]2[C@](C)(COC(C)=O)[C@H](OC(C)=O)CC[C@@]2(C)[C@@H]1C[C@H](SC(=S)N1CCC(Cc2ccccc2)CC1)C1=CCOC1=O`: the negative logarithm of the IC50 (pIC50) in assay [1] was 5.17; in the assay with P388, 5.31; in the assay with MCF7, 5.26; with HT-29, 4.82; with HuCC-A1, 4.71; with A549 it was 4.54. Besides, the negative-log IC50 (pIC50) in [2] is 5.19; in the assay on KB it was 4.47; in assay [3], 4.54.
In the case of `C=C1CC[C@@H]2[C@](C)(COC(C)=O)[C@H](OC(C)=O)CC[C@@]2(C)[C@@H]1C[C@H](SC(=S)N1CCOCC1)C1=CCOC1=O`, the negative-log IC50 (pIC50) is 5.29 in assay [1]; 5.24 with P388; 5.53 in the assay with MCF7; 5.38 in the assay on HT-29; 5.32 in the assay on HuCC-A1; 4.83 with A549. For the same molecule, the negative logarithm of the IC50 (pIC50) is 5.28 in assay [2], 5.22 with KB and 5.03 in assay [3].
Turning to `C=C1CC[C@@H]2[C@](C)(COC(C)=O)[C@H](OC(C)=O)CC[C@@]2(C)[C@@H]1C[C@H](SC(=S)N1CCN(C(=O)C2COc3ccccc3O2)CC1)C1=CCOC1=O` (stereo partly specified), the negative-log IC50 (pIC50) is 5.21 in [1]; 5.47 in the assay on P388; 5.41 in the assay on MCF7; 5.04 in the assay with HT-29; 4.76 in the assay with HuCC-A1; 4.63 in the assay with A549. The pIC50 in [2] was 5.25; in the assay on KB, 4.64; in [3] it was 4.59.
Regarding `C=C1CC[C@@H]2[C@](C)(COC(C)=O)[C@H](OC(C)=O)CC[C@@]2(C)[C@@H]1C[C@H](SC(=S)N(C)Cc1ccc(F)cc1)C1=CCOC1=O`, the negative logarithm of the IC50 (pIC50) was 5.29 in [1]; 5.44 in the assay with P388; 6.17 in the assay with MCF7; 5.21 in the assay on HT-29; 5.11 in the assay with HuCC-A1; 4.93 in the assay on A549. Besides, the results for the negative-log IC50 (pIC50) (in [2]; in the assay with KB; in assay [3]) were 5.52, 4.59 and 4.77, respectively.
For the molecule `C=C1CC[C@@H]2[C@](C)(COC(C)=O)[C@H](OC(C)=O)CC[C@@]2(C)[C@@H]1C[C@H](SC(=S)N1CCN(c2ccccc2F)CC1)C1=CCOC1=O`, the pIC50 is 5.28 in assay [1]; 5.24 in the assay with P388; 5.22 with MCF7; 5.15 in the assay with HT-29; 5.06 with HuCC-A1; 4.55 in the assay with A549. Besides, the figures for the negative logarithm of the IC50 (pIC50) (in assay [2]; with KB; in [3]) were 5.03, 4.72 and 5.02, respectively.

The term pIC50 denotes −log10 of the IC50, conventionally taken in molar units.
